Results of several laboratories.
Lines come from different studies, so protocols differ.
Target: Sodium-dependent dopamine transporter (SLC6A3, Homo sapiens, UniProt Q01959)

SMILES	effect on	mode	technique	cells	concentration	inhibition [%]
Oc1cccc(Nc2nc(-c3ccc(F)cc3F)cs2)c1	cell-free assay				10 µM	49.8
CCN(CC)c1ccc(C2Nc3ccc(C(=O)c4ccccc4)cc3NC3=C2C(=O)CC(C)(C)C3)cc1 (stereo not drawn)	ligand displacement		radioligand		10 µM	69
Cc1cc(-c2nc(CN3CCNCC3)no2)cc2c1C(=O)N(Cc1ccc(OC(F)(F)F)cc1)C2	ligand displacement		radioligand		10 µM	44
N#Cc1cc(Cn2c(N3CCCC3)nc3ccccc32)ccc1F	ligand displacement				10 µM	19.3
Clc1ccc(C(c2ccccc2)c2nnnn2CCCN2CCC(CCCc3ccccc3)CC2)cc1 (stereo not drawn)	transporter uptake	inhibitor		HEK293	1 µM	89.6
O=C1N=C(N2CCCCN2)S/C1=C\c1ccc(F)cc1O	ligand displacement		radioligand		10 µM	< 10
Nc1ccc(-c2ccncc2)cc1NC(=O)N1CCCC1	ligand displacement		radioligand		10 µM	21
Fc1ccc(C(c2ccc(F)cc2)c2nnnn2CCCCN2CCN(CCCc3ccccc3)CC2)cc1	transporter uptake	inhibitor		HEK293	1 µM	56.2
CCN(Cc1ccccc1C(F)(F)F)C(=O)C1CCN(S(=O)(=O)c2ccc3[nH]ncc3c2)CC1	ligand displacement		radioligand		10 µM	39
COc1cc(NC(C)=O)c(Cl)cc1C(=O)Nc1nccs1	cell-free assay				10 µM	5.5
Clc1ccc(C(c2ccc(Cl)cc2)c2nnnn2CCCCN2CCN(Cc3ccccc3)CC2)cc1	transporter uptake	inhibitor		HEK293	1 µM	91.7
CCCNc1nc2ccccc2n1Cc1ccc(Cl)cc1	ligand displacement				10 µM	24.3
